From ChEMBL document CHEMBL3421570, “Combinatorial Libraries As a Tool for the Discovery of Novel, Broad-Spectrum Antibacterial Agents Targeting the ESKAPE Pathogens” (J Med Chem, 2015)
Converted amounts (≈) assume the structure as drawn. The source made the active and inactive calls. The calls are words filed in the database; no cut-off is given here.

Experiments:
Klebsiella pneumoniae [1] = assay: Bactericidal activity against Klebsiella pneumoniae after 24 hrs; assay type: functional
Enterococcus faecium [2] = assay: Antimicrobial activity against Enterococcus faecium assessed as inhibition of microbial growth after 24 hrs; assay type: functional
How it was run: (§1)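 Broth microdilution against multidrug-resistant clinical ESKAPE isolates. Overnight cultures (TSB for Gram-positives, LB for Gram-negatives) diluted 1:1000 in fresh medium, compound in DMF (≤2.0% DMF) added at decreasing concentrations, 37°C.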

Acinetobacter baumannii [3] = assay: Antimicrobial activity against Acinetobacter baumannii assessed as inhibition of microbial growth after 24 hrs; assay type: functional; how it was run: as §1
Pseudomonas aeruginosa [4] = assay: Induction of spontaneous mutation in Pseudomonas aeruginosa at 2 to 10 MIC; assay type: functional, organism-based; conditions: 2 to 10 x MIC
Staphylococcus aureus [5] = assay: Effect on bacterial density of methicillin-resistant Staphylococcus aureus at MIC measured over 2 hrs period by time kill assay; assay type: functional, organism-based
[6] = Selectivity index, ratio of IC50 for human A549 cells to MIC for Enterobacter cloacae
[7] = Selectivity index, ratio of IC50 for human A549 cells to MIC for Staphylococcus aureus
Acinetobacter baumannii [8] = assay: Induction of spontaneous mutation in Acinetobacter baumannii at 2 to 10 MIC; assay type: functional, organism-based
Staphylococcus aureus [9] = assay: Ratio of MIC for Staphylococcus aureus measured after 8 cycle passage to MIC for wild type Staphylococcus aureus; assay type: functional
Klebsiella pneumoniae [10] = assay: Ratio of MIC for Klebsiella pneumoniae measured after 8 cycle passage to MIC for wild type Klebsiella pneumoniae; assay type: functional
Enterococcus faecium [11] = assay: Antimicrobial activity against Enterococcus faecium assessed as inhibition of microbial growth at 45 uM after 24 hrs; assay type: functional, organism-based
How it was run: (§2)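 Broth microdilution single-concentration read: overnight cultures diluted 1:1000, compound in DMF (≤2.0%) added, 37°C for 24 h, growth inhibition scored visually by lack of turbidity; triplicate. Gram-positives grown in TSB, Gram-negatives in LB.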

Staphylococcus aureus [12] = assay: Antimicrobial activity against Staphylococcus aureus USA300 strain FPR3757 infected in mouse model of lethal peritonitis assessed as mouse survival at 2 uM, im dosed 1 hr post infection and measured after 5 days post infection; assay type: functional, organism-based
How it was run: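 Mice, six per group, infected i.p. with 1 × 10^8 CFU ml−1 S. aureus USA300 FPR3757 in PBS with 5% mucin. Compound given i.m. at 2 μM 1 h later; vehicle 45% w/v (2-hydroxypropyl)-β-cyclodextrin in water i.v.; vancomycin i.v. as control. Monitored twice daily for 5 days, pre-moribund animals euthanized. Survival compared by log-rank test.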

[13] = Induction of hemolysis in human RBC at 10 uM incubated for 15 mins; assay type: cell-based, Erythrocyte; conditions: red blood cells, read-out: Activity
How it was run: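 Human RBCs from whole blood, resuspended 20% v/v in HA buffer (NaCl, CaCl2), compound 10 μM, 15 min at 37°C. Centrifuged 5,500 g for 1 min, supernatant OD543 read. Percent hemolysis against DMF vehicle (0%) and 1.0% Triton X-100 (100%); triplicate.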

Klebsiella pneumoniae [14] = assay: Antimicrobial activity against Klebsiella pneumoniae assessed as inhibition of microbial growth after 24 hrs; assay type: functional; how it was run: as §1
Staphylococcus aureus [15] = assay: Antimicrobial activity against Staphylococcus aureus assessed as inhibition of microbial growth after 24 hrs; assay type: functional; how it was run: as §1
Staphylococcus aureus [16] = assay: Bactericidal activity against methicillin-resistant Staphylococcus aureus assessed as cell survival recovery at MIC measured after drug wash out after 120 mins by time kill assay; assay type: functional
How it was run: (§3)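 MRSA from stationary phase was regrown 3 h in TSB and seeded at OD600 0.5. […] After 120 min, cells were centrifuged and washed, serially diluted and plated for CFU. Percent recovery is relative to no-drug controls.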

Acinetobacter baumannii [17] = assay: Antibiofilm activity against Acinetobacter baumannii incubated for 24 hrs followed by biofilm resuspension in PBS and measured after 24 hrs; assay type: functional
How it was run: (§4)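 Biofilms grown 24 h in 96-well plates from overnight cultures standardized to OD600 0.5 in fresh medium (human serum only for S. aureus; TSB for Gram-positives, LB for Gram-negatives). Medium then replaced with fresh medium containing a concentration range above and below MIC, 37°C overnight. After 24 h biofilm resuspended in PBS, serially diluted, plated in duplicate, CFU counted after 24 h at 37°C. Activity relative to untreated; three technical replicates; MBEC50 reported.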

Enterobacter cloacae [18] = assay: Antibiofilm activity against Enterobacter cloacae incubated for 24 hrs followed by biofilm resuspension in PBS and measured after 24 hrs; assay type: functional; how it was run: as §4
Staphylococcus aureus [19] = assay: Antimicrobial activity against Staphylococcus aureus assessed as inhibition of microbial growth at 45 uM after 24 hrs; assay type: functional, organism-based; how it was run: as §2
Staphylococcus aureus [20] = assay: Bactericidal activity against methicillin-resistant Staphylococcus aureus at MIC measured after drug wash out after 120 mins by time kill assay; assay type: functional; how it was run: as §3
[21] = Selectivity index, ratio of IC50 for human A549 cells to MIC for Enterococcus faecium
[22] = Selectivity index, ratio of IC50 for human A549 cells to MIC for Pseudomonas aeruginosa
A549 = assay: Cytotoxicity against human A549 cells after 48 hrs by MTT assay; assay type: cell-based; conditions: A549, 48 h
How it was run: (§5)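 A549 cells grown in F-12K with L-glutamine, 10% FBS, 1% penicillin-streptomycin, seeded at 1.0 × 10^5 ml−1, allowed to adhere 24 h (37°C, 5% CO2), then exposed to compound in 45% w/v (2-hydroxypropyl)-β-cyclodextrin vehicle for 48 h. MTT 4 h, formazan solubilized in DMSO, absorbance 540 nm. Percent recovery versus vehicle-only; IC50 derived; at least three independent experiments.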

[23] = Selectivity index, ratio of IC50 for human A549 cells to MIC for Klebsiella pneumoniae
[24] = Cytotoxicity against human A549 cells assessed as cell viability recovery up to 125 uM after 48 hrs by MTT assay; assay type: cell-based; conditions: read-out: Activity; how it was run: as §5
Enterobacter cloacae [25] = assay: Ratio of MIC for Enterobacter cloacae measured after 8 cycle passage to MIC for wild type Enterobacter cloacae; assay type: functional
[26] = Cytotoxicity against human A549 cells assessed as cell viability recovery at 225 uM after 48 hrs by MTT assay; assay type: cell-based; conditions: read-out: Activity; how it was run: as §5
Acinetobacter baumannii [27] = assay: Bactericidal activity against Acinetobacter baumannii after 24 hrs; assay type: functional
Enterobacter cloacae [28] = assay: Bactericidal activity against Enterobacter cloacae after 24 hrs; assay type: functional
Enterobacter cloacae [29] = assay: Antimicrobial activity against Enterobacter cloacae assessed as inhibition of microbial growth after 24 hrs; assay type: functional; how it was run: as §1
Pseudomonas aeruginosa [30] = assay: Antimicrobial activity against Pseudomonas aeruginosa assessed as inhibition of microbial growth after 24 hrs; assay type: functional; how it was run: as §1
Klebsiella pneumoniae [31] = assay: Antibiofilm activity against Klebsiella pneumoniae incubated for 24 hrs followed by biofilm resuspension in PBS and measured after 24 hrs; assay type: functional; how it was run: as §4
Pseudomonas aeruginosa [32] = assay: Antimicrobial activity against Pseudomonas aeruginosa assessed as inhibition of microbial growth at 45 uM after 24 hrs; assay type: functional, organism-based; how it was run: as §2
Staphylococcus aureus [33] = assay: Bactericidal activity against Staphylococcus aureus after 24 hrs; assay type: functional
Enterococcus faecium [34] = assay: Bactericidal activity against Enterococcus faecium after 24 hrs; assay type: functional
Staphylococcus aureus [35] = assay: Antibiofilm activity against Staphylococcus aureus incubated for 24 hrs followed by biofilm resuspension in PBS and measured after 24 hrs; assay type: functional; how it was run: as §4
Staphylococcus aureus [36] = assay: Induction of spontaneous mutation in Staphylococcus aureus at 2 to 10 MIC; assay type: functional, organism-based
Acinetobacter baumannii [37] = assay: Antimicrobial activity against Acinetobacter baumannii assessed as inhibition of microbial growth at 45 uM after 24 hrs; assay type: functional, organism-based; how it was run: as §2
Enterobacter cloacae [38] = assay: Induction of spontaneous mutation in Enterobacter cloacae at 2 to 10 MIC; assay type: functional, organism-based
Pseudomonas aeruginosa [39] = assay: Bactericidal activity against Pseudomonas aeruginosa after 24 hrs; assay type: functional
Klebsiella pneumoniae [40] = assay: Antimicrobial activity against Klebsiella pneumoniae assessed as inhibition of microbial growth at 45 uM after 24 hrs; assay type: functional, organism-based; how it was run: as §2
Enterobacter cloacae [41] = assay: Antimicrobial activity against Enterobacter cloacae assessed as inhibition of microbial growth at 45 uM after 24 hrs; assay type: functional, organism-based; how it was run: as §2
Pseudomonas aeruginosa [42] = assay: Antimicrobial activity against Pseudomonas aeruginosa isolate 1414 assessed as inhibition of microbial growth in presence of 100 uM efflux pump inhibitor reserpine after 24 hrs; assay type: functional, organism-based
Acinetobacter baumannii [43] = assay: Ratio of MIC for Acinetobacter baumannii measured after 8 cycle passage to MIC for wild type Acinetobacter baumannii; assay type: functional
Pseudomonas aeruginosa [44] = assay: Antibiofilm activity against Pseudomonas aeruginosa incubated for 24 hrs followed by biofilm resuspension in PBS and measured after 24 hrs; assay type: functional; how it was run: as §4
[45] = Selectivity index, ratio of IC50 for human A549 cells to MIC for Acinetobacter baumannii
Enterococcus faecium [46] = assay: Induction of spontaneous mutation in Enterococcus faecium at 2 to 10 MIC; assay type: functional, organism-based
Klebsiella pneumoniae [47] = assay: Induction of spontaneous mutation in Klebsiella pneumoniae at 2 to 10 MIC; assay type: functional, organism-based
Enterococcus faecium [48] = assay: Antibiofilm activity against Enterococcus faecium incubated for 24 hrs followed by biofilm resuspension in PBS and measured after 24 hrs; assay type: functional; how it was run: as §4

CCCCCCCN1C(=N)N(CCCC[C@H]2CNC(=N)N2CCC23C[C@H]4C[C@@H](C2)C[C@@H](C3)C4)C[C@@H]1CCCC
MBC90 (Klebsiella pneumoniae [1]): 2.6 µM (≈ 1.41 µg/mL) | MIC (Enterococcus faecium [2]): 1.7 µM | MIC (Acinetobacter baumannii [3]): 1.7 µM | Activity (Pseudomonas aeruginosa [4]): inactive | Activity (Staphylococcus aureus [5]): inactive | Selectivity Index [6]: 88 | Selectivity Index [7]: 88 | Activity (Acinetobacter baumannii [8]): inactive | Ratio (Staphylococcus aureus [9]): 16 | Ratio (Klebsiella pneumoniae [10]): <=8 | growth inhibition (GI) (Enterococcus faecium [11]): Active | Activity (Staphylococcus aureus [12]): Active | hemolysis at 0.25 h, 10 µM [13]: 0.34% | MIC (Klebsiella pneumoniae [14]): 1.7 µM | MIC (Staphylococcus aureus [15]): 1.7 µM | Survival (Staphylococcus aureus [16]): 0.2% | MBEC50 (Acinetobacter baumannii [17]): 24 µM | MBEC50 (Enterobacter cloacae [18]): 15 µM | growth inhibition (GI) (Staphylococcus aureus [19]): Active | fold change (FC) (Staphylococcus aureus [20]): 2.5 | Selectivity Index [21]: 88 | Selectivity Index [22]: 88 | IC50 (A549): 146 µM | Selectivity Index [23]: 88 | viability at 48 h [24]: 53% | Ratio (Enterobacter cloacae [25]): <=8 | viability at 48 h, 225 µM [26]: 35% | MBC90 (Acinetobacter baumannii [27]): 4.7 µM (≈ 2.54 µg/mL) | MBC90 (Enterobacter cloacae [28]): 2.7 µM (≈ 1.46 µg/mL) | MIC (Enterobacter cloacae [29]): 1.7 µM | MIC (Pseudomonas aeruginosa [30]): 1.7 µM | MBEC50 (Klebsiella pneumoniae [31]): 8.6 µM | growth inhibition (GI) (Pseudomonas aeruginosa [32]): Active | MBC90 (Staphylococcus aureus [33]): 2.9 µM (≈ 1.57 µg/mL) | MBC90 (Enterococcus faecium [34]): 3.6 µM (≈ 1.95 µg/mL) | MBEC50 (Staphylococcus aureus [35]): 6.4 µM | Activity (Staphylococcus aureus [36]): inactive | growth inhibition (GI) (Acinetobacter baumannii [37]): Active | Activity (Enterobacter cloacae [38]): inactive | MBC90 (Pseudomonas aeruginosa [39]): 2.8 µM (≈ 1.51 µg/mL) | growth inhibition (GI) (Klebsiella pneumoniae [40]): Active | growth inhibition (GI) (Enterobacter cloacae [41]): Active | growth inhibition (GI) (Pseudomonas aeruginosa [42]): Active | Ratio (Acinetobacter baumannii [43]): <=8 | MBEC50 (Pseudomonas aeruginosa [44]): 5 µM | Selectivity Index [45]: 88 | Activity (Enterococcus faecium [46]): inactive | Activity (Klebsiella pneumoniae [47]): inactive | MBEC50 (Enterococcus faecium [48]): 13 µM
